# Hits are enriched below; roughly 2.2% of the tested compounds scored in any of these assays.
# RanGTP-Impb inh: disruptors of Ran-importin-beta complex formation – biochemical, FRET, CFP-Ran, YFP-importin-beta, homogeneous, primary screen; cell-free CFP-Ran/YFP-importin-beta FRET ratio; actives 1.1% (n = 300,000); inhibition, % (concentration not given with the values);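 active means more than half of the replicate wells show a fall in the fluorescence ratio signal beyond about 16%, limit read from the data, passing the limit was not always enough; inconclusive means exactly half of the replicate wells pass the set limit; inactive means fewer than half of replicates pass the limit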;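 further: 0% = DMSO wells and 100% = Ran loaded with GDP instead of GTP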
# Runt-SMMHC FRET: blocks binding of human RUNX1 Runt domain to CBFb-SMMHC; Q01196+Q13951; Cerulean-Runt/Venus-CBFb-SMMHC FRET ratio 530/480, 1 h; inhibition, % at 20 µM; actives 0.74% (n = 220,000);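 active means mean inhibition across duplicate retests at 20 µM reaching about 50%, limit read from the data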;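 further: 0% = DMSO wells and 100% = wells with excess untagged CBFb-SMMHC; inhibitors lower the FRET ratio by blocking Runt binding to CBFb-SMMHC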
# Target sequence (Q01196 whole entry, looked up, the tested form may be a part): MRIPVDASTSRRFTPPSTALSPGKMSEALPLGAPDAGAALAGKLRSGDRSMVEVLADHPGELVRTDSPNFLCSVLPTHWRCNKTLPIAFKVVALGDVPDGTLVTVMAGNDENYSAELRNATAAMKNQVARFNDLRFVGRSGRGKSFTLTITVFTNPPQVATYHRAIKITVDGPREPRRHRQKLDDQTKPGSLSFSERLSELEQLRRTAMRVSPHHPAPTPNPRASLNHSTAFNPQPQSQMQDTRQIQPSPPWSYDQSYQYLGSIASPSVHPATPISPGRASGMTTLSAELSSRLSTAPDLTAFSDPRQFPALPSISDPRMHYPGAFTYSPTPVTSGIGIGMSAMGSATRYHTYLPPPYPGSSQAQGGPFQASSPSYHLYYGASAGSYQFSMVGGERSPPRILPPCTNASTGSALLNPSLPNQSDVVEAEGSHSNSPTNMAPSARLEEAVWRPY
# Target sequence (Q13951 whole entry, looked up, the tested form may be a part): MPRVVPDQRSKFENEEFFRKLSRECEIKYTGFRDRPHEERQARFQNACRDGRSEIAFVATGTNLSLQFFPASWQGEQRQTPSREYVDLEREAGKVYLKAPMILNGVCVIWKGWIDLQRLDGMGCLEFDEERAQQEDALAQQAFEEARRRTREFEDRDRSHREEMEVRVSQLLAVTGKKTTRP
# eIF4E 4G PPI: inhibitors of eIF4E and eIF4G interaction in translation initiation. actives 0.37% (n = 220,000). inhibition, % at 21.7 µM. TR-FRET eIF4E-eIF4GI(517-606) binding, 2 h. AID 782. P63073+Q04637;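 active means inhibition above about 30%, limit read from the data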;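 further: 0% = full FRET control wells and 100% = background wells lacking eIF4GI fragment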
# Hck-Nef inh: blocks Nef-activated human Hck kinase; Recombinant Hck-YEEI plus Nef, Z-Lyte FRET kinase assay; inhibition, % at 20 µM; actives 0.68% (n = 220,000);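 active means Hck-Nef kinase inhibition above about 50%, limit read from the data; inactive means inhibition below that limit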;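 further: 0% = DMSO with Hck plus Nef and 100% = Hck alone without Nef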
# PERK inhibitor: blocks human PERK kinase; inhibition, % at 5.6 µM; CHO PERK-DD fusion, SEAP luminescence translation reporter; Q9NZJ5; actives 0.17% (n = 220,000);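 active means inhibition above the mean inhibition of all tested compounds plus 3 SD, set separately per screening campaign, cut at about 2.9% in these data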;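 further: PERK kinase domain activated by AP20187 dimerizer at 100 nM; 0% = DMSO with dimerizer and 100% = rapamycin at 8.4 µM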
# Runt-CBFb FRET: inhibitors of human RUNX1 Runt domain binding to CBFb | Q01196+Q13951 | Cerulean-Runt/Venus-CBFb FRET ratio 530/480, 1 h | inhibition, % at 20 µM | actives 0.46% (n = 220,000) | AID 1496;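 active means inhibition over about 50% at 20 µM in the single-dose screen, limit read from the data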;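 further: 0% = DMSO wells and 100% = excess unlabeled CBFb competitor control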
#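 System: Cerulean-labeled Runt domain protein | Quantity: 100 nM of each labeled protein | Schedule: 1 h compound exposure, room temperature | Detection: Fluorescence energy transfer, 422 nm excitation, 530/480 nm emission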
# * = called active by the depositor; ? = inconclusive; nt = not tested or not shown; [ ] = dose if it differs, or a comment.
SMILES,RanGTP-Impb inh,Runt-SMMHC FRET,eIF4E 4G PPI,Hck-Nef inh,PERK inhibitor,Runt-CBFb FRET
O=C1NC(=O)C(CCc2ccccn2)(Cc2ccc3c(c2)OCO3)C(=O)N1CCc1ccccc1 (configuration not stated),1.6,-7.7,13.0,-22.5,-1.4,0.0
COc1cc(O)c(C(=O)O)c(-c2cc(O)c(O)cc2C)c1,1.0,58.4*,-16.3,-43.1,nt,19.3
CCN1C(=O)/C(=C\c2ccc([N+](=O)[O-])s2)C(=O)NC1=S,nt,24.3,24.1,88.5*,1.7,nt
C[C@H]1CC[C@H]2NCCN[C@H]2C1,-4.2,-6.6,3.1,-2.3,3.1*,1.0
CCCCn1c(=O)c(C(=O)NCc2ccco2)c(O)c2ccccc21,-2.8,2.8,0.6,26.5,0.8,-3.5
COCCOC(=O)c1c(N)n(Cc2ccco2)c2nc3ccccc3nc12,19.5*,74.3,nt,31.1,-0.3,nt
[O-][n+]1onc2c1CCC1N(O)CCC21O (configuration not stated),3.9,1.6,3.2,4.6,-0.1,-0.2
Cc1ccc2cc(C=C(C#N)C#N)c(Cl)nc2c1,50.8*,-18.4,9.6,8.4,0.1,-3.8
COc1ccc(CC2C(=O)NC(=O)N(c3ccccc3)C2=O)c(OC)c1 (configuration not stated),2.6,-6.3,68.8*[fluorescence artefact?],2.0,1.1,-2.7
CCN(CC)C(=O)c1ccc(NC(=O)COc2ccccc2F)cc1,1.4,4.3,-0.9,-1.4,-0.1,0.7
N#Cc1c(Cl)nc(Cl)c2c1CCN(Cc1ccccc1)C2,-0.2,60.8*,2.9,24.2,0.5,22.1
CC1Oc2cc3c(-c4c(O)cc(O)c5c(O)c6c(cc45)OC(C)C(C)C6=O)c(O)cc(O)c3c(O)c2C(=O)C1C (configuration not stated),-1.0,-196.3,55.8*,49.3,-0.2,-28.0
CCn1ncc(/C=C2/CC3C4CC=C5CC(O)CCC5(C)C4CCC3(C)C2=O)c1C (configuration not stated),nt,nt,nt,12.0,0.8,nt
C[C@@H]1C(=O)O[C@@H]2[C@H](O)C34[C@@H]5OC(=O)C3(O[C@H]3OC(=O)[C@H](O)C34[C@H](C(C)(C)C)[C@H]5O)[C@@]12O (some centres not stated),-5.0,3.1,2.7,-8.1,0.6,-0.1
Cc1cccc(N2C(=O)NC(=O)C3(Cc4cc(C)ccc4N(C)C3)C2=O)c1 (configuration not stated),3.6,3.3,5.1,-0.7,-1.1,0.1
COc1ccc(N=Cc2c(O)n(-c3ccc(C)cc3)c(=O)[nH]c2=O)cc1,-31.1,64.4*,-1.7,0.8,1.6,34.8
Cc1ccc(S(=O)(=O)NC(Cc2cnc[nH]2)C(=O)O)cc1 (configuration not stated),5.9,-1.2,17.7,-3.1,0.4,-1.6
COc1ccccc1CCNC1CCCC(C)C1 (configuration not stated),-0.4,3.0,-6.2,6.3,-0.7,2.2
Cc1ccccc1-n1c(O)c(/C=N/NC(=O)c2ccccc2O)c(=O)[nH]c1=S,4.9,59.3*,0.1,5.7,1.4,28.7
Cc1c(CC(=O)N2C[C@H]3C[C@@H](C2)c2cccc(=O)n2C3)c(=O)oc2c(C)c(O)ccc12,70.6*,nt,nt,nt,nt,nt
C=CCN(CC=C)Cc1c[nH]c2ccccc12,0.5,-7.1,-10.2,0.6,2.3,-0.4
CCCCNC(=O)c1c(N)n(CCCOC)c2nc3ccccc3nc12,105.9*,54.3*,10.8,48.1,-1.3,5.4
C[N+]1(C)[C@@H]2CC[C@H]1CC(OC(=O)[C@@H](CO)c1ccccc1)C2 (some centres not stated),-3.2,nt,nt,nt,nt,nt
C[N+]1(C)C2CCC1CC(OC(=O)c1ccco1)C2 (configuration not stated),-4.3,1.3,-0.3,14.8,3.3*,-10.0
CCN(CC)P(=O)(c1nccn1C)N(CC)CC,nt,-2.1,0.9,4.7,-0.4,-0.7
SMILES,RanGTP-Impb inh,Runt-SMMHC FRET,eIF4E 4G PPI,Hck-Nef inh,PERK inhibitor,Runt-CBFb FRET
COCCCNC(=O)c1c(N)n(Cc2ccco2)c2nc3ccccc3nc12,71.9*,81.0*,5.5,47.2,0.1,75.9*
CC(C)CNC(=O)c1c(N)n(Cc2ccco2)c2nc3ccccc3nc12,-1.2,nt,3.8,15.0,0.3,79.2*
COc1cc(N2CCOCC2)ccc1/C=C1\C(=O)NC(=O)N(Cc2ccc3c(c2)OCO3)C1=O,0.3,0.7,5.7,34.7,0.6,-0.1
CC(=O)Cc1c[nH]c2ccccc12,-0.1,2.6,97.0*,18.8,0.9,-0.7
O=C(N/N=C/c1c(O)n(C2CC2)c(=S)[nH]c1=O)c1ccccc1O,0.2,73.0*,-5.8,1.9,0.6,41.9
CC(=O)c1ccc(NC(=O)N2C[C@H]3C[C@@H](C2)c2cccc(=O)n2C3)cc1,-5.2,nt,nt,nt,nt,nt
CCCCn1c(O)c(/C=C/C=Nc2ccccc2)c(=O)[nH]c1=O,41.4*,64.3*,-0.7,3.6,0.9,47.3
Nc1c(C(=O)NCc2ccco2)c2nc3ccccc3nc2n1CCN1CCCCC1,71.4*,62.6,9.5,45.5,0.1,8.2
Cc1c(CC(=O)N2C[C@H]3C[C@@H](C2)c2cccc(=O)n2C3)c(=O)oc2cc(O)c(Cl)cc12,75.4*,nt,nt,nt,nt,nt
CCc1ccccc1NC(=O)CNCc1ccccc1,2.9,0.1,-0.1,19.4,-0.3,0.3
CCc1c(C)nc(N)nc1N1N=C1SCC(=O)OC,2.7,0.0,1.6,-5.7,0.7,1.7
CCOP(=O)(OCC)C(NC(=O)CC(C)C)C(Cl)(Cl)Cl (configuration not stated),2.2,-0.8,-0.1,16.9,1.3,0.7
CC(C)OC(=O)c1c(N)n(Cc2ccco2)c2nc3ccccc3nc12,?,nt,3.6,34.5,0.2,nt
CCCCC(=O)N/N=C/c1c(O)n(CCc2ccccc2)c(=O)[nH]c1=O,2.4,0.0,0.8,32.2,0.5,0.7
Cn1c(O)c(/C=C/C=Nc2ccccc2)c(=O)n(C)c1=O,33.0*,69.0*,-1.6,1.7,0.3,34.8
O=P(C(c1c[nH]c2ccccc12)N1CCOCC1)(N1CCOCC1)N1CCOCC1 (configuration not stated),8.9,-4.1,6.5,-1.7,0.3,0.9
CCOP(=O)(OCC)C(C)(C)NC(=O)C(Cl)(Cl)Cl,84.5*,-0.3,9.8,-2.6,0.9,0.1
Nc1ccc2c(c1)oc1ccccc12,4.9,-2.4,3.0,1.8,3.6*,-0.4
O=C(N/N=C/c1c(O)n(-c2ccccc2)c(=S)[nH]c1=O)c1ccccc1,3.1,23.3,-4.5,15.3,-0.6,13.6
Cc1cc(N2CCCC2)ccc1C=C(C#N)C#N,-0.4,-161.6,-3.2,11.5,0.0,-85.6

# Screens: PubChem BioAssay, several laboratories
